Bioassay records (PubChem)
TRPML3 ag: human TRPML3 channel agonists, primary screen, cell-based, HEK293 TRPML3-YFP, Fluo-8 calcium fluorescence, 3 µM; Mucolipin-3 (Homo sapiens), Q8TDD5; 100% = the carbachol control signal; activation, % at 3 µM; actives 0.29% (n = 220,000);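 active = activation above its plate's cutoff, the mean activation of the plate's test wells plus 3 SD, cut at about 12% in these data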;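 note: 0% = DMSO only wells and 100% = carbachol wells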
Target sequence (Q8TDD5 whole entry, looked up): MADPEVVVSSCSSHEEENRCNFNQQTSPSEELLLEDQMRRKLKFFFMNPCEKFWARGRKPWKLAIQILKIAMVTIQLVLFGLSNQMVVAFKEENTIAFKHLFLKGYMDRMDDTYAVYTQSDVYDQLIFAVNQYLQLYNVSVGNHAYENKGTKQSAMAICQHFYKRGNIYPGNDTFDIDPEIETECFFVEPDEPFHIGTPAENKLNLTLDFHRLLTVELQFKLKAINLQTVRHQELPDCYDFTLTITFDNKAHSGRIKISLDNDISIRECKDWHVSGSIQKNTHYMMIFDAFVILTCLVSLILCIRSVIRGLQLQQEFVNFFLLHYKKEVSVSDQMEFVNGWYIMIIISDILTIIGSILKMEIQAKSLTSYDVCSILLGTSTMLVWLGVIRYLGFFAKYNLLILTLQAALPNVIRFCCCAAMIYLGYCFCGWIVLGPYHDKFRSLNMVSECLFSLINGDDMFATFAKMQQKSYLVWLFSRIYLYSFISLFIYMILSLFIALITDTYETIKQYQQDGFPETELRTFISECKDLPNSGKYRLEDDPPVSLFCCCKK
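Material: TRPML3-YFP stable HEK293 cells | Dosing: One concentration, 3 µM nominal, 0.3% DMSO | Timing: 125 s total fluorescence read per well | Technique: Fluo-8 calcium dye fluorescence, ex 470-495, em 515-575 nm | Measure: Percent activation from peak-to-basal fluorescence ratio, scaled between DMSO and carbachol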
OX1R antag-1: OX1R (HCRTR1) antagonists, primary screen, fluorescence, CHO/OX1R cells, Fluo-8 calcium, orexin A; Orexin/Hypocretin receptor type 1 (Homo sapiens), O43613; Fluo-8 calcium fluorescence; inhibition, % at 5 µM; actives 0.43% (n = 330,000);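 active = inhibition above its plate's threshold, mean inhibition of all tested compounds on the plate plus 3 SD, cut at about 37% in these data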;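 note: 0% = orexin A challenge wells and 100% = SB-334867-A antagonist wells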
OX1R antag-2: antagonists of human orexin 1 receptor (OX1R); OX1R-expressing cells, FRET antagonist read-out; actives 1.8% (n = 330,000); AID 485270, 2010; inhibition, % at 6.6 µM; Orexin/Hypocretin receptor type 1 (Homo sapiens), O43613; in the data active = inhibition mostly above about 38%, no sharp cut-off; inactive = mostly below about 40%;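 note: 0% = agonist challenge alone and 100% = reference antagonist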
zfTRPN1 agonist: zebrafish TRPN1 channel agonists, primary screen, cell-based, HEK293, calcium fluorescence; activation, % at 3 µM; transient receptor potential cation channel N1 (TRPN1/NompC), Danio rerio; AID 1424, 2008; actives 0.18% (n = 220,000); HEK293 zebrafish TRPN1-YFP, Fluo-8 calcium fluorescence; 100% = response to 87 µM carbachol;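 active = activation above its plate's cutoff, the mean activation of test wells on that plate plus 3 SD, cut at about 19% in these data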;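 note: 0% = DMSO alone and 100% = 87 µM carbachol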
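Material: zebrafish TRPN1-YFP in HEK293 cells. Doses: one dose of 3 µM, 0.3% DMSO. Incubation: dye 1 h 37 °C plus 30 min RT. Measured by: intracellular calcium fluorescence with Fluo-8.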
CHO parental Ca: ATP-evoked calcium signal inhibitors, parental CHO, primary screen, counter-screen for OX1R antagonist project, cell-based, fluorescence, Fluo-8 calcium dye. inhibition, % at 5.6 µM. actives 0.63% (n = 330,000). parental CHO-K1, ATP-induced calcium, Fluo-8 fluorescence. AID 463079, 2010;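 active = inhibition above that plate's mean sample inhibition plus 3 SD, cut at about 26% in these data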;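 note: 0% = ATP-challenged DMSO wells and 100% = DMSO wells without ATP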
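test system = CHO parental line | reagent = ATP stimulus | measured by = intracellular calcium via Fluo-8 no-wash fluorescent dye | control set = ATP and no-ATP DMSO wells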
* = called active by the depositor; . = no result shown. Only some compounds are listed: those with a hit (about 2.5% of all), similar ones and a draw of the others.

SMILES	TRPML3 ag	OX1R antag-1	OX1R antag-2	zfTRPN1 agonist	CHO parental Ca
CC1=C/C(=N\OS(=O)(=O)c2ccccc2)C(C(C)C)=CC1=O	35.3*	51.1*	37.3	2.7	45.2
CC(=O)N(c1ccccc1C)C1CCCC1	1.1	-14.5	16.9	0.5	-11.8
Oc1ccc2ccccc2c1C=Nc1ccc(N2CCOCC2)cc1	0.2	5.0	50.7*	0.0	-4.8
NC(=O)C[C@@H]1NC(=O)c2cc([N+](=O)[O-])cc(F)c2NCCCC[C@@H](C(N)=O)NC(=O)[C@H](CO)NC1=O	0.0	.	.	1.0	.
O=C(COC(=O)c1ccc2ncsc2c1)Nc1ccc(OC(F)(F)F)cc1	.	37.2*	-5.3	.	25.3
O=C1CCCN2N=C(SCC(=O)Nc3cccc(C(F)(F)F)c3)SC2=N1	.	-14.4	29.4	.	37.2*
O=C(CCCc1ccccc1)NCCS(=O)(=O)N1CCN(c2ccccc2F)CC1	.	-15.8	19.6	.	-16.2
Cc1cccc(N=C2NC(=O)c3cc([N+](=O)[O-])ccc32)c1	1.3	0.3	69.7*	1.9	-6.5
COc1ccccc1C(=O)NCC(=O)NCCCN1CCOCC1	.	-6.3	0.8	.	0.6
COc1cc2ccccc2cc1C(=O)Nc1nccs1	.	-9.2	63.8*	.	-22.2
CCCCNC(=O)c1ccccc1NC(=O)CCC	0.4	-8.4	18.1	0.8	-14.6
Cc1c(C(=O)N2CCOCC2)sc(NC(=O)Cc2ccccc2)c1C#N	0.5	-22.3	9.0	1.1	-0.5
CC(C)(C)c1ccc(CN(Cc2ccco2)Cc2nnnn2C2CCCC2)cc1	0.1	-21.5	11.9	-1.1	48.2*
Cc1ccccc1OCC(=O)N(Cc1nc(-c2ccccc2)no1)C(C)C	0.5	5.4	61.7*	-2.6	24.6
O=C(COC(=O)c1ccccc1)Nc1ncc([N+](=O)[O-])s1	.	21.0	36.8*	.	-1.4
CCc1ccccc1NC(=O)CNC(=O)c1cc(C2CC2)nc2c1cnn2C(C)C	.	9.5	38.0*	.	-17.1
Cc1ccc(C(=O)N(C)CC(=O)Nc2cccc(C)c2C)o1	.	-19.2	-10.2	.	-8.6
CCOC(=O)c1c(NC(=O)Cn2cc([N+](=O)[O-])cn2)sc2c1CCC2	-0.1	-1.9	7.0	0.5	-18.8
O=C(NC(=S)/C(=C1\CCCCCN1)[N+](=O)[O-])c1ccccc1	.	-14.4	4.8	.	-16.8
COc1cccc(-c2cccc(NC(=O)C3CCN(Cc4ccon4)CC3)c2)c1	.	-17.5	12.0	.	-6.2
COC(=O)c1ccc(C2N=C(c3cccs3)CC(c3ccccc3O)N2)cc1 (centres undefined)	0.8	3.7	72.2*	1.2	42.1*
O=C(N/N=C/c1ccco1)c1cccc([N+](=O)[O-])c1	1.1	1.8	30.7	0.3	-8.1
CCC1CN(S(=O)(=O)c2ccc3c(c2)NC(=O)CC(=O)N3)c2cc(Cl)ccc2O1 (centres undefined)	.	9.1	12.4	.	-9.4
O=C(CSc1nc2ccccc2s1)N1c2ccccc2Sc2ccc(Cl)cc21	0.1	-3.6	44.8*	0.9	5.1
CCC(CNc1cc(OC)cc2cccnc12)NC1CCCCC1 (centres undefined)	0.8	-20.9	57.6*	0.3	-29.7
SMILES	TRPML3 ag	OX1R antag-1	OX1R antag-2	zfTRPN1 agonist	CHO parental Ca
COc1cccc(-c2nn(-c3ccc(C)cc3)cc2C(=O)N2CCN(C3CCS(=O)(=O)C3)CC2)c1 (centres undefined)	.	-21.1	9.2	.	-18.8
CC(=O)Nc1ccc(Nc2ncnc(N)c2[N+](=O)[O-])cc1	1.1	-10.7	36.7*	1.4	-6.3
Cc1noc(C)c1CN1C(=O)c2cccc([N+](=O)[O-])c2C1=O	.	-16.2	24.7	.	-2.1
O=C(c1cccnc1)N1CCN(c2ccc([N+](=O)[O-])cc2Cl)CC1	0.8	7.7	30.9	2.3	1.1
COc1ccc(CNC(=O)c2ccc3ccccc3n2)cc1OC	.	9.4	51.8*	.	45.5*
CC(=O)NC(=S)Nc1cccc2ccc(C)nc12	0.2	-17.8	6.2	0.3	7.2
Cc1noc(C)c1CN1C(=O)c2ccc([N+](=O)[O-])cc2C1=O	.	-14.8	52.9*	.	-4.7
Nc1cc(N)nc(SCC(=O)NCC(=O)Nc2ccc(F)c(F)c2F)n1	.	-1.2	1.5	.	-4.5
COc1ccc(CCNC(=O)CCCN2C(=O)c3ccccc3C2=O)cc1	0.7	-11.9	4.6	0.7	-11.9
COc1ccc(Cl)cc1N(CC(=O)NC1CC2CCC1C2)S(=O)(=O)c1ccccc1 (centres undefined)	.	-20.3	26.2	.	-15.9
Cc1sc(NC(=O)c2ccc(Br)s2)c(C(N)=O)c1C	0.1	-17.6	21.1	-0.2	-13.2
Cc1ccc(-n2c(-c3ccc(Br)cc3)c[n+]3c2CCc2ccc4cccnc4c2-3)cc1	1.0	90.2*	11.0	3.7	83.7*
COc1cc(SC#N)ccc1N=Cc1c(C)[nH]n(-c2ccc(C)c(C)c2)c1=O	-0.6	96.3*	-2.9	-1.5	96.2*
COCc1ccc(C(=O)N2CCCC(Nc3ccc(F)c(F)c3)C2)s1 (centres undefined)	.	-14.3	30.7	.	-8.0
Cc1nc2ccc(C(=O)N3CCCC(CO)(Cc4ccc(F)cc4F)C3)cc2nc1C (centres undefined)	.	-35.5	11.2	.	-18.8
Nc1nc(N)n(-c2ccccc2)c(=Nc2ccccc2)n1	.	-22.0	4.7	.	4.9
O=C(NCc1ccc(Cl)cc1)C(=O)NCC(c1cccnc1)N1CCN(c2ccc(F)cc2)CC1 (centres undefined)	0.3	-25.7	7.5	1.0	-17.4
CCCNC(=O)/C(C#N)=C1\N=C(NC(=O)c2ccco2)c2ccccc21	.	-5.5	46.6*	.	-2.3
CCc1sc(C(=O)NCCCN2CCCC2=O)cc1Br	.	-20.6	10.1	.	-13.6
O=S(=O)(NCc1ccccc1)c1cccc2nsnc12	-0.6	-13.9	42.0	-0.8	-26.4
COc1cccc(C(=O)NC2CCN(CC(=O)Nc3ccccc3Cl)CC2)c1	.	-25.6	4.0	.	-11.6
O=C(CNc1ccc2ccccc2c1)N/N=C/c1ccc([N+](=O)[O-])o1	0.3	23.6	46.1*	0.9	40.9*
COc1cc(C(=O)NC(C)C2CC3CCC2C3)ccc1OC(F)F (centres undefined)	.	-10.0	11.1	.	-25.1
O=C(CCCNS(=O)(=O)c1cccc2nsnc12)NC1CCCCC1	0.6	-19.7	80.2*	0.1	-11.7
COc1ccc(CNc2ncnc3c2[nH]c2ccccc23)cc1	10.6	25.6	51.7*	15.0	24.1
Cc1ccccc1-n1sc2cc(F)ccc2c1=O	7.7	13.0	27.1	12.3	35.4*
